# Test results reported in ChEMBL document CHEMBL4400546, “A Cinchona Alkaloid Antibiotic That Appears To Target ATP Synthase in Streptococcus pneumoniae” (J Med Chem, 2019).
# Columns and labels:
# [1] = Elimination half life in ICR mouse at 25 mg/kg, po via bolus administration by LC-MS/MS analysis; assay type: ADME, organism-based; conditions: in vivo, read-out: beta t1/2 (converted)
# Method in brief: (§1)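 Single-dose PK in male ICR mice, bolus p.o. 25 mg/kg or i.v. 2.5 mg/kg. Plasma concentration followed over time, n = 3. Parameters derived by noncompartmental analysis of the concentration–time curves. Oral bioavailability calculated from AUC.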
# [2] = test system: Streptococcus pneumoniae; assay: Antibacterial activity against Streptococcus pneumoniae D39 after 20 hrs by CLSI-based microdilution method; assay type: functional; conditions: D39, 20 h
# [3] = Cytotoxicity against human HepG2 cells assessed as reduction in cell viability after 48 hrs by Alamar Blue assay; assay type: cell-based
# [4] = Tmax in ICR mouse at 25 mg/kg, po via bolus administration by LC-MS/MS analysis; assay type: ADME, organism-based; conditions: in vivo
# Method in brief: (§2)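 Male ICR mice, single oral bolus at 25 mg/kg. Serum concentration-time profiles (n = 3) analysed by noncompartmental analysis.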
# [5] = Cmax in ICR mouse at 25 mg/kg, po via bolus administration by LC-MS/MS analysis; assay type: ADME, organism-based; parameters: dose 25 mg/kg, route oral; conditions: in vivo; method in brief: as §1
# [6] = AUCt in ICR mouse at 25 mg/kg, po via bolus administration by LC-MS/MS analysis; assay type: ADME, organism-based; conditions: in vivo; method in brief: as §1
# [7] = Oral bioavailability in ICR mouse at 25 mg/kg via bolus administration by LC-MS/MS analysis; assay type: ADME, organism-based; conditions: in vivo; method in brief: as §2
# [8] = Elimination half life in ICR mouse at 2.5 mg/kg, iv by LC-MS/MS analysis; assay type: ADME, organism-based; conditions: in vivo, read-out: beta t1/2 (converted); method in brief: as §1
# [9] = Tmax in ICR mouse at 2.5 mg/kg, iv by LC-MS/MS analysis; assay type: ADME, organism-based; conditions: in vivo
# Method in brief: (§3)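 Male ICR mice, single i.v. bolus at 2.5 mg/kg. Serum concentration-time curves (n = 3) analysed noncompartmentally to give Tmax and steady-state volume of distribution.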
# [10] = Cmax in ICR mouse at 2.5 mg/kg, iv by LC-MS/MS analysis; assay type: ADME, organism-based; parameters: dose 2.5 mg/kg, route intravenous; conditions: in vivo; method in brief: as §1
# [11] = AUCt in ICR mouse at 2.5 mg/kg, iv by LC-MS/MS analysis; assay type: ADME, organism-based; conditions: in vivo; method in brief: as §1
# [12] = Volume of distribution at steady state in ICR mouse at 2.5 mg/kg, iv by LC-MS/MS analysis; assay type: ADME, organism-based; conditions: in vivo, read-out: Vdss; method in brief: as §3
# [13] = Clearance in ICR mouse at 2.5 mg/kg, iv by LC-MS/MS analysis; assay type: ADME, organism-based; conditions: in vivo; method in brief: as §1
# [14] = Drug metabolism in ICR mouse liver microsomes at 10 uM preincubated with NADPH for 10 mins and measured after 60 mins by LC-MS/MS analysis; assay type: ADME, Microsome; conditions: read-out: Drug metabolism
# [15] = Drug metabolism in ICR mouse liver microsomes assessed as ) 6-(cyclobutoxy)-4-[(R)-hydroxy-[(1S,2S,4S,5Z)-5-(2-hydroxyethylidene)quinuclidin-2-yl]methyl]-1H-quinolin-2-one metabolite formation at 10 uM preincubated with NADPH for 10 mins by LC-MS/MS analysis; assay type: ADME, Microsome
# [16] = Drug metabolism in ICR mouse liver microsomes assessed as (2S,3S,4S,5R,6R)-6-[[4-[(R)-[(1S,2S,4S,5Z)-5-ethylidenequinuclidin-2-yl]-hydroxy-methyl]-6-quinolyl]oxy]-3,4,5-trihydroxy-tetrahydropyran-2-carboxylic acid metabolite formation at 10 uM preincubated with NADPH for 10 mins by LC-MS/MS analysis; assay type: ADME, Microsome
# [17] = Drug metabolism in ICR mouse liver microsomes assessed as [(1S,2S,4S,5Z)-5-ethylidenequinuclidin-2-yl]-(6-hydroxy-4-quinolyl)methanone metabolite formation at 10 uM preincubated with NADPH for 10 mins by LC-MS/MS analysis; assay type: ADME, Microsome
# [18] = Drug metabolism in ICR mouse liver microsomes assessed as [6-(cyclobutoxy)-4-quinolyl]-[(1S,2S,4S,5Z)-5-(2-hydroxyethylidene)quinuclidin-2-yl]methanone metabolite formation at 10 uM preincubated with NADPH for 10 mins by LC-MS/MS analysis; assay type: ADME, Microsome
# [19] = Drug level in ICR mouse liver microsomes treated with 6-Cyclobutoxy-(R)-4-[((1S,2S,4S,5Z)-5-ethylidene-1-azabicyclo-[2.2.2]octan-2-yl)hydroxymethyl]quinoline at 10 uM preincubated with NADPH for 10 mins and measured after 90 mins by LC-MS/MS analysis; assay type: ADME, Microsome; conditions: 1.5 h
# [20] = Drug level in ICR mouse liver microsomes treated with 6-Cyclobutoxy-(R)-4-[((1S,2S,4S,5E)-5-ethylidene-1-azabicyclo[2.2.2]octan-2-yl)hydroxymethyl]quinoline at 10 uM preincubated with NADPH for 10 mins and measured after 90 mins by LC-MS/MS analysis; assay type: ADME, Microsome; conditions: 1.5 h
# [21] = test system: Streptococcus pneumoniae; assay: Antibacterial activity against Streptococcus pneumoniae; assay type: functional
# Method in brief: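 MIC read per CLSI guidelines as the lowest concentration giving complete inhibition of visible growth. The main screen used strain D39. A further panel covered drug-sensitive, multidrug-resistant and optochin-resistant strains, including R6 carrying atpE point mutations G142C or G145A made by a PCR-based approach.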
# [22] = test system: Staphylococcus aureus; assay: Antibacterial activity against Staphylococcus aureus; assay type: functional
# [23] = test system: Staphylococcus epidermidis; assay: Antibacterial activity against Staphylococcus epidermidis; assay type: functional
# [24] = test system: Enterococcus faecalis; assay: Antibacterial activity against Enterococcus faecalis; assay type: functional
# [25] = test system: Streptococcus pyogenes; assay: Antibacterial activity against Streptococcus pyogenes; assay type: functional
# [26] = test system: Enterococcus faecium; assay: Antibacterial activity against Enterococcus faecium; assay type: functional
# [27] = Mitochondrial toxicity in human HepG2 cells assessed as reduction in cell viability after 24 hrs in presence of galactose by CellTiter-Glo assay; assay type: cell-based
# Method in brief: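 HepG2 cells are grown in DMEM supplemented with 10 mM galactose or 10 mM glucose and treated for 24 h. Viability is read by CellTiter-Glo luminescence. The CC90 is the concentration inhibiting 90% of cell viability, taken from dose–response curves. Oligomycin and tamoxifen serve as controls.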
# [28] = Mitochondrial toxicity in human HepG2 cells assessed as reduction in cell viability after 24 hrs in presence of glucose by CellTiter-Glo assay; assay type: cell-based
# Method in brief: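 HepG2 cells grown in DMEM with 10 mM glucose, treated 24 h; viability read by CellTiter-Glo luminescence. Value is the concentration giving 90% loss of viability (CC90) from dose-response curves, top concentration 300 µM.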
# [29] = test system: Streptococcus pneumoniae; assay: Bactericidal activity against Streptococcus pneumoniae D39 after 24 hrs; assay type: functional; conditions: D39, 24 h
# [30] = test system: Streptococcus pneumoniae; assay: Antibacterial activity against amoxicillin/penicillin/cefotaxime/erythromycin/tetracycline-resistant Streptococcus pneumoniae TH2784 (19F) after 20 hrs by CLSI-based microdilution method; assay type: functional
# [31] = test system: Streptococcus pneumoniae; assay: Antibacterial activity against amoxicillin/penicillin/chloramphenicol/erythromycin/meropenem/cefotaxime-resistant Streptococcus pneumoniae TH2582 (19A) after 20 hrs by CLSI-based microdilution method; assay type: functional
# [32] = test system: Streptococcus pneumoniae; assay: Antibacterial activity against amoxicillin/penicillin/erythromycin/ertapenem/moxifloxacin/cefotaxime-resistant Streptococcus pneumoniae TH2889 (6B) after 20 hrs by CLSI-based microdilution method; assay type: functional
# [33] = test system: Streptococcus pneumoniae; assay: Antibacterial activity against Streptococcus pneumoniae R6 after 20 hrs by CLSI-based microdilution method; assay type: functional; conditions: R6, 20 h
# [34] = test system: Streptococcus pneumoniae; assay: Antibacterial activity against penicillin/erythromycin/meropenem/tetracycline-resistant Streptococcus pneumoniae TH2863 (19F) after 20 hrs by CLSI-based microdilution method; assay type: functional
# [35] = test system: Streptococcus pneumoniae; assay: Antibacterial activity against optochin-resistant Streptococcus pneumoniae R6 expressing atpE G142C mutant after 20 hrs by CLSI-based microdilution method; assay type: functional; conditions: R6, 20 h
# [36] = test system: Streptococcus pneumoniae; assay: Antibacterial activity against optochin-resistant Streptococcus pneumoniae R6 expressing atpE G145A mutant after 20 hrs by CLSI-based microdilution method; assay type: functional; conditions: R6, 20 h
# [37] = Protein binding in plasma (unknown origin); assay type: ADME, cell-free; conditions: read-out: PPB
# [38] = Cmax in human; assay type: ADME
# [39] = Elimination half life in human
# [40] = test system: Streptococcus pneumoniae D39; assay: Inhibition of wild-type Streptococcus pneumoniae D39 ATP synthase atpE assessed as intracellular pH at 10 uM measured at 5 mins intervals by pH-sensitive GFP-based fluorescence assay (reference value: 7.34 +/- 0.04); assay type: cell-based
# Method in brief: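 S. pneumoniae D39 WT and isogenic atpE G142C or G145A mutants carry a plasmid-borne ratiometric pH-sensitive GFP biosensor. Cells are in PBS pH 7.2 with 10 mM glucose and are treated with compound, DMSO (0.5% v/v) or CCCP (10 µM). Intracellular pH is read immediately and at 5-min intervals. Two independent experiments, each in triplicate.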
SMILES,half-life [1] [min],MIC [2] [µM],CC50 at 48 h [3] [µM],Tmax [4] [min],Cmax [5] [ng/mL],AUC(0-t) [6] [ng·h/mL],bioavailability [7] [%],half-life [8] [min],Tmax [9] [min],Cmax [10] [ng/mL],AUC(0-t) [11] [ng·h/mL],Vd [12] [L/kg],clearance [13] [mL/min/kg],"metabolised at 1 h, 10 µM [14] [%]",CC90 at 24 h [27] [µM],CC90 at 24 h [28] [µM],other results
C/C=C1/C[N@]2CC[C@H]1C[C@H]2[C@H](O)c1ccnc2ccc(OC3CCC3)cc12,42,0.7,65,4.98,331,368,21,26.4,1.98,399,175,8.8,230,,,,
C/C=C1\C[N@]2CC[C@H]1C[C@H]2[C@H](O)c1ccnc2ccc(OC3CCC3)cc12,41.4,1.4,59,15,207,319,13.6,25.2,1.98,521,235,6.3,172,99.8,,,Drug metabolism [15]: Metabolite_Detected; Drug metabolism [16]: Metabolite_Detected; Drug metabolism [17]: Metabolite_Detected; Drug metabolism [18]: Metabolite_Detected; Drug uptake [19]: Active; Drug uptake [20]: Active
OC(c1cc(C2C[C@H]3CC[C@@H]2CC3)nc2c(Cl)c(Cl)ccc12)C1CCCCN1 (stereo partly drawn),,,,,,,,,,,,,,,,,MIC [21]: 0.08 to 1.25 µg/mL; MIC [22]: 1.5 to 6.3 µg/mL; MIC [23]: 1.5 to 6.3 µg/mL; MIC [24]: 1.5 to 6.3 µg/mL; MIC [25]: 1.5 to 6.3 µg/mL; MIC [26]: 1.5 to 6.3 µg/mL
C/C=C1/CN2CC[C@H]1C[C@H]2[C@H](O)c1ccnc2ccc(O)cc12,54.6,52,> 100,4.98,619,442,23.3,67.2,1.98,511,190,20,207,89,300,> 300,MBC [29]: 16 µg/mL; MIC [30]: 4 µg/mL; MIC [31]: 64 µg/mL; MIC [32]: 128 µg/mL
CCOc1ccc2nccc([C@@H](O)[C@@H]3C[C@@H]4CCN3C[C@@H]4CC)c2c1 [ETHYLHYDROCUPREINE],60,6 to 12,> 100,30,639,1570,109,31.8,1.98,375,144,12.7,274,87,300,300,MBC [29]: 4 µg/mL; MIC [33]: 2 µg/mL; MIC [30]: 2 µg/mL; MIC [31]: 2 µg/mL; MIC [32]: 2 µg/mL; MIC [34]: 4 to 8 µg/mL; MIC [35]: 64 µg/mL; MIC [36]: 16 µg/mL
"O[C@@H](c1cc(C(F)(F)F)nc2c(C(F)(F)F)cccc12)[C@H]1CCCCN1 [(S,R)-MEFLOQUINE]",,,,,,,,,,,,,,,,,MIC [21]: 0.4 to 0.8 µg/mL; MIC [22]: 16 µg/mL; MIC [23]: 16 µg/mL; MIC [24]: 16 µg/mL; fraction unbound [37]: < 0.02; Cmax [38]: 50 ng/mL; half-life [39]: 20 days
N#CC(C#N)=NNc1cccc(Cl)c1,,,,,,,,,,,,,,,,,pH [40]: 5.43
